The source made the active and inactive calls. No cut-off for these calls is given here.
How the values were obtained:
[1] = molecular target: T1, Sterol regulatory element-binding protein 2 (Homo sapiens) (UniProt Q12772); conditions: HepG2, 10 uM
T1 sequence (whole entry): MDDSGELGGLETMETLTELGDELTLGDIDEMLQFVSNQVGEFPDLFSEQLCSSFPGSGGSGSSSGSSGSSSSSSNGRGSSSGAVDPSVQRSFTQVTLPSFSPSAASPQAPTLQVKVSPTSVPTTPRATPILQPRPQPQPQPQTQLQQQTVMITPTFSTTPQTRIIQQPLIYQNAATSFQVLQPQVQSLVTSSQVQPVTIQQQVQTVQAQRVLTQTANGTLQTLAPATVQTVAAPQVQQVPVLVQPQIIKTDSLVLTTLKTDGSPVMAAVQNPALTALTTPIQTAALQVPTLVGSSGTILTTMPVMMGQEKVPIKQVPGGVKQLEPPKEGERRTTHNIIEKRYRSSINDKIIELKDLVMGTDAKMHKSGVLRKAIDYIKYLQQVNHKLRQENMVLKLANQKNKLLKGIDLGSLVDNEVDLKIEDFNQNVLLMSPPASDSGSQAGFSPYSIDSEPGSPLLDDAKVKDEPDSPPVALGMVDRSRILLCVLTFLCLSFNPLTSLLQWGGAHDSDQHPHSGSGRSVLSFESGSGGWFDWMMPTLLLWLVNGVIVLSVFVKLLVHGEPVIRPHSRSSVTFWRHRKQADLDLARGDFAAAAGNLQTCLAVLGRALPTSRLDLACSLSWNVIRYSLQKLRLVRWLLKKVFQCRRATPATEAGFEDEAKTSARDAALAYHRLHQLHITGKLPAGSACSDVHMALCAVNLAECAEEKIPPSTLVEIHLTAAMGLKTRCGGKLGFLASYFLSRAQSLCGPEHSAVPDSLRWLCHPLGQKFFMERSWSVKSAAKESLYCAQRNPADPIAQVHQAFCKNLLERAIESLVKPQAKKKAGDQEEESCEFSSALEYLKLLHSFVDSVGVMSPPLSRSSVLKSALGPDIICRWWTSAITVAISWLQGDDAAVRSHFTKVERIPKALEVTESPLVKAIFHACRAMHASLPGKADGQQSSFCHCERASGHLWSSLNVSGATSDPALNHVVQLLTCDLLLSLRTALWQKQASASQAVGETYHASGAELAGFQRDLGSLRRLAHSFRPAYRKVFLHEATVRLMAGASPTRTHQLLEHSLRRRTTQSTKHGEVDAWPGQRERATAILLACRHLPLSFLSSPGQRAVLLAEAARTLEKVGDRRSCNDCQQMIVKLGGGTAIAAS

[2] = molecular target: T1, Sterol regulatory element-binding protein 2 (Homo sapiens); assay: Inhibition of SREBP2 maturation in human HepG2 cells at 50 uM after overnight incubation by immunoblot analysis; format: cell-based
Outline: (§1)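 Human HepG2 cells were incubated with test agents, including 10 µM atorvastatin alone or combined with conjugate. The mature form of SREBP-2 protein was then assessed.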

[3] = AUClast in Sprague-Dawley rat at 30 mg/kg, po administered as single dose measured up to 6 hrs post dose by LC/MS/MS analysis; conditions: in vivo
in vivo = conditions: Sprague-Dawley, rat, po, 30 mg/kg
Rattus norvegicus [4] = assay: Cmax in portal vein cannulated Sprague-Dawley rat assessed nicotinuric acid at 30 mg/kg, po measured up to 140 mins; format: ADME, organism-based; parameters: dose 30 mg/kg, route oral; conditions: in vivo
Outline: (§2)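 Sprague Dawley rats surgically fitted with indwelling jugular vein and portal vein cannulas; oral dosing, then serial blood draws from both portal and jugular veins at 10, 20, 40 min and 1, 2, 4, 6 hr post dose; plasma analysed for parent and metabolites by LC/MS/MS.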

Rattus norvegicus [5] = assay: Cmax in portal vein cannulated Sprague-Dawley rat assessed as (S)-N-(pyrrolidin-3-yl)nicotinamide at 30 mg/kg, po measured up to 140 mins; format: ADME, organism-based; parameters: dose 30 mg/kg, route oral; conditions: in vivo
Outline: as §2

Rattus norvegicus [6] = assay: Cmax in jugular vein cannulated Sprague-Dawley rat assessed as (S)-N-(pyrrolidin-3-yl)nicotinamide at 30 mg/kg, po measured up to 140 mins; format: ADME, organism-based; parameters: dose 30 mg/kg, route oral; conditions: in vivo
Outline: as §2

[7] = Cmax in jugular vein cannulated Sprague-Dawley rat at 30 mg/kg, po measured up to 140 mins; format: ADME, organism-based; parameters: dose 30 mg/kg, route oral; conditions: jugular vein blood
Outline: as §2

Rattus norvegicus [8] = assay: Cmax in jugular vein cannulated Sprague-Dawley rat assessed nicotinuric acid at 30 mg/kg, po measured up to 140 mins; format: ADME, organism-based; parameters: dose 30 mg/kg, route oral; conditions: in vivo
Outline: as §2

[9] = Cmax in portal vein cannulated Sprague-Dawley rat at 30 mg/kg, po measured up to 140 mins; format: ADME, organism-based; parameters: dose 30 mg/kg, route oral; conditions: portal vein blood
Outline: as §2

[10] = molecular target: T1, Sterol regulatory element-binding protein 2 (Homo sapiens); assay: Inhibition of SREBP2 in human HepG2 cells assessed as reduction of PCSK9 secretion at 50 uM after 16 hrs by ELISA; format: cell-based
Outline: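 Human HepG2 cells were treated in culture. Secreted PCSK9 in the culture supernatant was quantified with a human-specific PCSK9 ELISA.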

[11] = Drug uptake in endoplasmic reticulum of human HuH7 cells at 25 uM after 30 mins by LysoTracker/DAPI staining-based confocal microscopy; format: ADME, cell-based; conditions: huh-7, 0.5 h
Outline: (§3)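 HuH-7 hepatocellular carcinoma cells were plated overnight in DMEM with 10% FBS. They were transduced for 48 h with BacMam CellLight ER-RFP or Late Endosomes-RFP organelle markers. Cells were then exposed for 30 min to fluorescent cis-parinaric acid conjugate in DMEM at 25 µM. They were fixed in 4% paraformaldehyde for 2 min at 37 °C, washed with PBS, mounted with anti-fade DAPI and imaged by confocal microscopy at 63X.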

[12] = Drug uptake in lysosomes of human HuH7 cells at 25 uM after 30 mins by LysoTracker/DAPI staining-based confocal microscopy; format: ADME, cell-based, Lysosome; conditions: huh-7, 0.5 h
[13] = Drug uptake in endoplasmic reticulum of CellLight ER-RFP/BacMam 2-treated human HuH7 cells at 25 uM after 30 mins by DAPI staining-based confocal microscopy; format: ADME, cell-based; conditions: huh-7, 0.5 h
Outline: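 HuH-7 cells were plated overnight in 10% FBS DMEM and transduced with CellLight ER-RFP BacMam 2.0 for 48 h. They were then exposed to fluorescent conjugate at 25 µM in DMEM for 30 min, fixed in 4% paraformaldehyde for 2 min at 37 °C and washed with PBS. Imaging was by confocal microscopy with a 63X lens.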

[14] = molecular target: T1, Sterol regulatory element-binding protein 2 (Homo sapiens); assay: Induction of SREBP2 maturation in human HepG2 cells at 10 uM after overnight incubation by immunoblot analysis; format: cell-based
Outline: as §1

Mus musculus [15] = species on record: Mus musculus; assay: Inhibition of NFkappaB in mouse RAW 264.7 cells at 78.7 uM preincubated for 2 hrs followed by LPS addition for 3 hrs by luciferase reporter gene assay relative to control; format: cell-based
Plasma = assay: Drug level in Sprague-Dawley rat plasma treated with N-(2-(4Z,7Z,10Z,13Z,16Z,19Z)-docosa-4,7,10,13,16,19-hexaenamidoethyl)-2-hydroxybenzamide at 300 mg/kg, po measured up to 24 hrs post dose; format: ADME, organism-based; conditions: in vivo
Outline: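 Single oral dose of 300 mg/kg to Sprague Dawley rats. Plasma collected at 0, 0.5, 1, 2, 4, 8 and 24 hr. Analytes were the parent, the salicylate-linker and linker-DHA metabolites, salicylic acid and salicyluric acid; Cmax and AUClast derived.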

Mus musculus [16] = species on record: Mus musculus; conditions: 3.2 mM
Liver = assay: Drug uptake in Sprague-Dawley rat liver at 100 mg/kg, po qd for 3 days measured 4 hrs post last dose; format: ADME, organism-based; conditions: in vivo
Outline: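 Sprague Dawley rats (n = 6) dosed 100 mg/kg once daily for 3 days; plasma and tissues collected four hours after the last dose and analysed for parent compound and metabolites.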

Rattus norvegicus [17] = assay: Cmax in portal vein cannulated Sprague-Dawley rat assessed as N-(2-(methylamino)ethyl)nicotinamide at 30 mg/kg, po measured up to 140 mins; format: ADME, organism-based; parameters: dose 30 mg/kg, route oral; conditions: in vivo, BLD = below limit of detection
Outline: as §2

Rattus norvegicus [18] = assay: Cmax in jugular vein cannulated Sprague-Dawley rat assessed as N-(2-(methylamino)ethyl)nicotinamide at 30 mg/kg, po measured up to 140 mins; format: ADME, organism-based; parameters: dose 30 mg/kg, route oral; conditions: in vivo, BLD = below limit of detection
Outline: as §2

[19] = Drug uptake in endoplasmic reticulum of CellLight ER-RFP-treated human HuH7 cells at 25 uM after 30 mins by DAPI staining-based confocal microscopy in presence of endocytosis inhibitor dynasore; format: ADME, cell-based; conditions: huh-7, 0.5 h
Outline: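 HuH-7 cells were transduced with CellLight ER-RFP BacMam 2.0 for 48 h and pretreated with 80 µM dynasore. They were then exposed to compound for 30 min, fixed in 4% formaldehyde for 2 min at 37 °C and mounted with anti-fade DAPI. Imaging was by confocal microscopy with a 63X lens.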

[20] = Drug uptake in lysosomes of CellLight ER-RFP/BacMam 2-treated human HuH7 cells at 25 uM after 30 mins by DAPI staining-based confocal microscopy; format: ADME, cell-based, Lysosome; conditions: huh-7, 0.5 h
Outline: as §3

[21] = molecular target: T2, Fatty-acid amide hydrolase 1 (Homo sapiens, UniProt O00519); assay: Drug metabolism in human HepG2 cells assessed as FAAH-mediated compound hydrolysis by measuring level of deuterium-labelled EPA-d5 released at 50 uM by LC/MS-MS analysis; format: ADME, cell-based; conditions: hepg2, 50 µM, TDE = time-dependent effect
T2 sequence (O00519 whole entry): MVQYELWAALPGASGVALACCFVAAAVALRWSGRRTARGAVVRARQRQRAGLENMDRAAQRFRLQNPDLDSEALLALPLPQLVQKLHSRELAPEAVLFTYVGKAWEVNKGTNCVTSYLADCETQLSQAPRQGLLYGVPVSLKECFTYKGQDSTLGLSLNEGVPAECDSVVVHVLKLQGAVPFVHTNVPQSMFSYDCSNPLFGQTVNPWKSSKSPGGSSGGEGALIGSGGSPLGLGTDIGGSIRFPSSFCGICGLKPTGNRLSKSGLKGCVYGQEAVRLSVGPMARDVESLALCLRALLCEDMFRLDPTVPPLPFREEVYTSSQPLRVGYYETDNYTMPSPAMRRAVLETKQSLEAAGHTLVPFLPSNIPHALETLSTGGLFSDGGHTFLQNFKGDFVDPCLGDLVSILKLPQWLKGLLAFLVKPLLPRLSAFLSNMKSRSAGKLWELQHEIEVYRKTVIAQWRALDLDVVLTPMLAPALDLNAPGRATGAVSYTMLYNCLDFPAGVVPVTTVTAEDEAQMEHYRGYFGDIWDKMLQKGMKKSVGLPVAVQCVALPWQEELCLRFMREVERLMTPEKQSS

With `O=C(O)c1cccnc1` [NIACIN] the inhibition [1] was “inactive”, the inhibition [2] was “inactive” and the AUC(0-t) at 6 h [3] was 6980 ng·h/mL. For the same compound, the Cmax at 6 h (in vivo) was 7470 ng/mL.
For `CC/C=C\C/C=C\C/C=C\C/C=C\C/C=C\CCCC(=O)N1CCC(NC(=O)c2cccnc2)C1` (single isomer, unassigned), the Cmax (Rattus norvegicus [4]) was 13 ng/mL, the Cmax (Rattus norvegicus [5]) was 73 ng/mL and the Cmax (Rattus norvegicus [6]) was 35 ng/mL. It also gave a Cmax [7] of 564 ng/mL, a Cmax (Rattus norvegicus [8]) of 11 ng/mL and a Cmax [9] of 5320 ng/mL.
For `CC/C=C\C/C=C\C/C=C\C/C=C\C/C=C\CCCC(=O)O`, the inhibition [2] was “inactive” and the inhibition [10] was “inactive”.
With `CC\C=C/C=C/C=C/C=C\CCCCCCCC(=O)O` the Drug uptake [11] was “Not Active” and the Drug uptake [12] was “Not Active”.
In the case of `CC\C=C/C=C/C=C/C=C\CCCCCCCC(=O)NCCNC(=O)c1ccccc1O`, the Drug uptake [13] is reported as “Active”.
In the case of `CC(C)c1c(C(=O)Nc2ccccc2)c(-c2ccccc2)c(-c2ccc(F)cc2)n1CC[C@@H](O)C[C@@H](O)CC(=O)O`, the Activity [14] is reported as “Active”.
For `CC/C=C\C/C=C\C/C=C\C/C=C\C/C=C\C/C=C\CCC(=O)O`, the inhibition (Mus musculus [15]) was “Active”.
In the case of `O=C(O)c1ccccc1O` [SALICYLIC ACID], the Drug metabolism (Plasma) is reported as “metabolite_detected” and the inhibition (Mus musculus [16]) is reported as “Active”.
For `O=C(O)CNC(=O)c1ccccc1O` [SALICYLURIC ACID], the Drug metabolism (Plasma) was “metabolite_detected”.
In the case of `CC/C=C\C/C=C\C/C=C\C/C=C\C/C=C\CCCC(=O)N(C)CCNC(=O)c1cccnc1`, the Drug uptake (Liver) is reported as “Active”, the Cmax (Rattus norvegicus [17]) is reported as “BLD” and the Cmax (Rattus norvegicus [4]) is reported as 11 ng/mL. For the same compound, the Cmax [7] was 400 ng/mL, the Cmax (Rattus norvegicus [8]) was 28 ng/mL and the Cmax (Rattus norvegicus [18]) was “BLD”. It also gave a Cmax [9] of 5060 ng/mL.
In the case of `NCCNC(=O)c1ccccc1O`, the Drug metabolism (Plasma) is reported as “metabolite_detected”.
In the case of `CC\C=C/C=C/C=C/C=C\CCCCCCCC(=O)NCCNC(=O)c1cccnc1`, the Drug uptake [19] is reported as “Not Active”, the Drug uptake [20] is reported as “Not Active” and the Drug uptake [13] is reported as “Active”.
For `[2H]C([2H])([2H])C([2H])([2H])/C=C\C/C=C\C/C=C\C/C=C\C/C=C\CCCC(=O)NCCNC(=O)c1cccnc1`, the Drug metabolism [21] was “tde”.
